For experiment [1], the target named is T1, Uncharacterized protein (Sus scrofa, UniProt I3LIR5).
T1 sequence (I3LIR5 whole entry): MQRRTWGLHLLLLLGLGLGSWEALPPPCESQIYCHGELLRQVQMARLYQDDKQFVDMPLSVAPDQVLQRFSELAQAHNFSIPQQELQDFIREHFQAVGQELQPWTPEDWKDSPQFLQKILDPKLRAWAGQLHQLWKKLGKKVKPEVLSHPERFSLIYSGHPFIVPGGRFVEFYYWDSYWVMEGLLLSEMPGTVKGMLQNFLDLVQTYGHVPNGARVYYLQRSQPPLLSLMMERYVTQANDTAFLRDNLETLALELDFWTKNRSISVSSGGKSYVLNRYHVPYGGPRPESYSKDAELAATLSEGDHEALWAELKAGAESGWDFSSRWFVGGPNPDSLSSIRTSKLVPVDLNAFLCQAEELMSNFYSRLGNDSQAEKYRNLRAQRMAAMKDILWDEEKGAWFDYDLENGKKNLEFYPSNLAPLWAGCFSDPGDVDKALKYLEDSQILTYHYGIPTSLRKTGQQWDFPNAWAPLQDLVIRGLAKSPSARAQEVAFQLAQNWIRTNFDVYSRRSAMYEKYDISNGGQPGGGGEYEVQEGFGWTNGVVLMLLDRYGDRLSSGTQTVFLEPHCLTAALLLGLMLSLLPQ
The experiment in a line: Inhibition of Sus scrofa (pig) trehalase using trehaloase as substrate incubated for 15 min prior to substrate addition measured after 1.5 hr by spectrophotometric analysis. Summed up:
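Porcine trehalase (1.08 µg) in […], pH 5.5, preincubated with compound in DMSO for 15 min at 37 °C. […] added, then incubated 1.5 h at 37 °C. Stopped with Ba(OH)2/Zn(OH)2 and centrifuged. Glucose measured by glucose oxidase/peroxidase/ABTS (30 min, room temperature), A660, against a glucose standard curve. At least 5 concentrations; expressed as pIC50.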

Experiment [2] concerns Drosophila melanogaster. The experiment in a line: Larvicidal activity against Drosophila melanogaster at 200 ppm relative to control. Type of experiment: functional. In short, it runs like this:
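One hundred wild-type eggs placed on 8 cm3 yeast/corn meal/agar medium containing compound at 200 ppm, dissolved in DMSO.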

In experiment [3] the test system is Drosophila melanogaster. The experiment in a line: Insecticidal activity against adult Drosophila melanogaster cultured on compound-treated corn media assessed as inhibition of flight at 200 ppm after 48 hr relative to control. The format is functional. Summed up: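 Wild-type adult flies fed corn medium containing compound for 48 h. Flies ether-anesthetized for 2 min and glued by the abdomen to the arm of a computer-monitored flight mill; flown at 25 °C under natural light. Inhibition % = (1 − treated flight distance/untreated flight distance) × 100.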

Experiment [4] has as its target T2, Trehalase (Bombyx mori, UniProt P32358).
T2 sequence (P32358 whole entry): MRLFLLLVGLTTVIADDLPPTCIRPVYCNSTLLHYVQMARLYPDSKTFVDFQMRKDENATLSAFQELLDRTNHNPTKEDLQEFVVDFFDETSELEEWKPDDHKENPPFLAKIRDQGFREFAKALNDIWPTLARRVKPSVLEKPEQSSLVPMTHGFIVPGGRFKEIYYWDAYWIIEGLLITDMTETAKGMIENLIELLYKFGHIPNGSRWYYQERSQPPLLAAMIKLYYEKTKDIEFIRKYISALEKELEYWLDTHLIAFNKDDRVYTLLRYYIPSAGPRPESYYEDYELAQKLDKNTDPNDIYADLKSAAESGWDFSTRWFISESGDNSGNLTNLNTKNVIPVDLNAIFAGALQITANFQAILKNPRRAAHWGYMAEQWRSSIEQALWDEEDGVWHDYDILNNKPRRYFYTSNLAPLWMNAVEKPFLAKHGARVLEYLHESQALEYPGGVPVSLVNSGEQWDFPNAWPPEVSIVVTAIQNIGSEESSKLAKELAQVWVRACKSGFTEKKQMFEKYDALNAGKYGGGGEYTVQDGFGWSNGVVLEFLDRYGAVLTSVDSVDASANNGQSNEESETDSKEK
Description: Inhibition of Bombyx mori trehalase.

The term IC50 denotes the concentration needed to halve the response being measured. A higher IC50 goes with weaker potency in that assay. Broadly, the inhibition is the relative decrease from the control value, in per cent.

The structures appear in SMILES notation.

In experiment [1], `OCC1(CO)CO/C(=N\c2ccccc2F)N1` gave an IC50 of 75.9 µM. Besides, in experiment [2], the Activity is given as 45.2%. Also, the inhibition at 200 ppm in experiment [3] was 30.7%.

`OCC1(CO)CS/C(=N\c2ccccc2F)N1`: the IC50 in experiment [1] is 832 µM. Further, the Activity in experiment [2] turned out to be 66.5%. The inhibition at 200 ppm in experiment [3] amounted to 45.4%.

The compound `OCC1(CO)CO/C(=N\c2ccc(F)cc2)N1` gave an IC50 in experiment [1] of 263 µM. In experiment [2], this compound gave an Activity of 56.3%. Also, the inhibition at 200 ppm in experiment [3] came to 35.7%.

`OCC1(CO)CS/C(=N\c2ccc(F)cc2)N1` showed an IC50 in experiment [1] of 575 µM. This compound gave an Activity in experiment [2] of 60.4%. Besides, in experiment [3], the inhibition at 200 ppm was determined as 37.2%.

Compound `OCC1(CO)CO/C(=N\c2ccc(F)cc2F)N1` had an IC50 in experiment [1] of 891 µM. Moreover, in experiment [2], the Activity is 17.2%. In addition, the inhibition at 200 ppm in experiment [3] is 2.7%.

With `OCC1(CO)CS/C(=N\c2ccc(F)cc2F)N1`, the half-inhibitory concentration (IC50) in experiment [1] was 6170 µM. This compound also came in with an Activity in experiment [2] of 35.1%. Besides, the inhibition at 200 ppm in experiment [3] is 1.7%.

For `OCC1(CO)CO/C(=N\c2ccc(F)c(Cl)c2)N1`, in experiment [1], the IC50 was 35.5 µM. The Activity in experiment [2] is 65%. Besides, the inhibition at 200 ppm in experiment [3] is 37.2%.

In experiment [1], `OCC1(CO)CS/C(=N\c2ccc(F)c(Cl)c2)N1` had an IC50 of 240 µM. This compound came in with an Activity in experiment [2] of 76%. In experiment [3], the inhibition at 200 ppm amounted to 49.7%.

Compound `OCC1(CO)CO/C(=N\c2ccc(F)c(F)c2F)N1` had an IC50 in experiment [1] of 85.1 µM. This compound also came in with an Activity in experiment [2] of 50.4%. The inhibition at 200 ppm in experiment [3] stood at 16.6%.

The compound `OCC1(CO)CS/C(=N\c2ccc(F)c(F)c2F)N1` showed an IC50 in experiment [1] of 708 µM. This compound also had an Activity in experiment [2] of 65.3%. The inhibition at 200 ppm in experiment [3] came to 26.9%.

On to `OC[C@H]1O[C@H](NC2=N[C@@H]3[C@H](O2)[C@@H](O)[C@H](O)[C@]3(O)CO)[C@H](O)[C@@H](O)[C@@H]1O` [TREHAZOLIN], for which 0.049 µM corresponded to half-maximal inhibition in experiment [4] (IC50).

These data come from ChEMBL document CHEMBL3044872, “Synthesis and quantitative structure-activity relationships of fluorine-containing 4,4-dihydroxylmethyl-2-aryliminooxazo(thiazo)lidines as trehalase inhibitors” (J Agric Food Chem, 2001).
